# ChEMBL document CHEMBL3864121, “Development of ebsulfur analogues as potent antibacterials against methicillin-resistant Staphylococcus aureus” (Bioorg Med Chem, 2016)
# Activity calls are given as the source filed them. The calls are words filed in the database; no cut-off is given here.
# Test system: Staphylococcus aureus
# Experiment: Antibacterial activity against methicillin-resistant Staphylococcus aureus USA100 measured after overnight incubation by broth double-dilution method
# Format: functional
# Conditions: not given
# Summary of the method: (§1)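 MIC by broth double-dilution in liquid Mueller-Hinton medium. Values are reported in µg/mL.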
row,SMILES,MIC
1,CC(C)c1cccc(-n2sc3ccccc3c2=O)c1,0.5 µg/mL

# Test system: Staphylococcus aureus
# Experiment: Antibacterial activity against methicillin-resistant Staphylococcus aureus USA200 measured after overnight incubation by broth double-dilution method
# Format: functional
# Conditions: not given
# Summary of the method: as §1
row,SMILES,MIC
1,CC(C)c1cccc(-n2sc3ccccc3c2=O)c1,0.5 µg/mL

# Test system: Staphylococcus aureus
# Experiment: Antibacterial activity against methicillin-resistant Staphylococcus aureus USA300 measured after overnight incubation by broth double-dilution method
# Format: functional
# Conditions: not given
# Summary of the method: as §1
row,SMILES,MIC
1,CC(C)c1cccc(-n2sc3ccccc3c2=O)c1,≤ 0.25 µg/mL

# Test system: Staphylococcus aureus
# Experiment: Antibacterial activity against methicillin-resistant Staphylococcus aureus USA600 measured after overnight incubation by broth double-dilution method
# Format: functional
# Conditions: not given
# Summary of the method: as §1
row,SMILES,MIC
1,CC(C)c1cccc(-n2sc3ccccc3c2=O)c1,≤ 0.25 µg/mL

# Test system: Staphylococcus epidermidis
# Experiment: Antibacterial activity against Staphylococcus epidermidis ATCC 35984 measured after overnight incubation by broth double-dilution method
# Format: functional
# Conditions: RP62A
# Summary of the method: (§2)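 MIC by broth double-dilution in Mueller-Hinton medium. Re-testing at the time-kill inoculum used 1×10^6 CFU/mL.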
row,SMILES,MIC
1,CC(C)c1cccc(-n2sc3ccccc3c2=O)c1,0.25 µg/mL

# Test system: Enterococcus faecalis
# Experiment: Antibacterial activity against Enterococcus faecalis ATCC 29212 measured after overnight incubation by broth double-dilution method
# Format: functional
# Conditions: not given
# Summary of the method: as §2
row,SMILES,MIC
1,CC(C)c1cccc(-n2sc3ccccc3c2=O)c1,> 125 µg/mL

# Test system: Enterococcus faecalis
# Experiment: Antibacterial activity against Enterococcus faecalis ATCC 49533 measured after overnight incubation by broth double-dilution method
# Format: functional
# Conditions: not given
# Summary of the method: as §2
row,SMILES,MIC
1,CC(C)c1cccc(-n2sc3ccccc3c2=O)c1,> 125 µg/mL

# Test system: Enterococcus faecium
# Experiment: Antibacterial activity against Enterococcus faecium BM4105-RF measured after overnight incubation by broth double-dilution method
# Format: functional
# Conditions: not given
# Summary of the method: as §1
row,SMILES,MIC
1,CC(C)c1cccc(-n2sc3ccccc3c2=O)c1,3.9 µg/mL

# Test system: Enterococcus
# Experiment: Antibacterial activity against Vancomycin-resistant Enterococcus measured after overnight incubation by broth double-dilution method
# Format: functional
# Conditions: not given
# Summary of the method: as §1
row,SMILES,MIC
1,CC(C)c1cccc(-n2sc3ccccc3c2=O)c1,≤ 0.25 µg/mL

# Test system: Listeria monocytogenes
# Experiment: Antibacterial activity against Listeria monocytogenes ATCC 19115 measured after overnight incubation by broth double-dilution method
# Format: functional
# Conditions: not given
# Summary of the method: as §2
row,SMILES,MIC
1,CC(C)c1cccc(-n2sc3ccccc3c2=O)c1,1 µg/mL

# Test system: Mycolicibacterium smegmatis
# Experiment: Antibacterial activity against Mycobacterium smegmatis MC2-155 measured after overnight incubation by broth double-dilution method
# Format: functional
# Conditions: str. MC2 155
# Summary of the method: as §1
row,SMILES,MIC
1,CC(C)c1cccc(-n2sc3ccccc3c2=O)c1,1 µg/mL

# Test system: Acinetobacter baumannii
# Experiment: Antibacterial activity against Acinetobacter baumannii ATCC 19606 measured after overnight incubation by broth double-dilution method
# Format: functional
# Conditions: not given
# Summary of the method: as §2
row,SMILES,MIC
1,CC(C)c1cccc(-n2sc3ccccc3c2=O)c1,31.3 µg/mL

# Test system: Enterobacter cloacae
# Experiment: Antibacterial activity against Enterobacter cloacae ATCC 13047 measured after overnight incubation by broth double-dilution method
# Format: functional
# Conditions: subsp. cloacae ATCC 13047
# Summary of the method: as §1
row,SMILES,MIC
1,CC(C)c1cccc(-n2sc3ccccc3c2=O)c1,> 125 µg/mL

# Test system: Escherichia coli
# Experiment: Antibacterial activity against Escherichia coli MC1061 measured after overnight incubation by broth double-dilution method
# Format: functional
# Conditions: not given
# Summary of the method: as §1
row,SMILES,MIC
1,CC(C)c1cccc(-n2sc3ccccc3c2=O)c1,15.6 µg/mL

# Test system: Klebsiella pneumoniae
# Experiment: Antibacterial activity against Klebsiella pneumoniae ATCC 27736 measured after overnight incubation by broth double-dilution method
# Format: functional
# Conditions: not given
# Summary of the method: as §1
row,SMILES,MIC
1,CC(C)c1cccc(-n2sc3ccccc3c2=O)c1,> 125 µg/mL

# Test system: Pseudomonas aeruginosa
# Experiment: Antibacterial activity against Pseudomonas aeruginosa ATCC 27853 measured after overnight incubation by broth double-dilution method
# Format: functional
# Conditions: not given
# Summary of the method: as §2
row,SMILES,MIC
1,CC(C)c1cccc(-n2sc3ccccc3c2=O)c1,> 125 µg/mL

# Test system: Salmonella enterica
# Experiment: Antibacterial activity against Salmonella enterica ATCC 14028 measured after overnight incubation by broth double-dilution method
# Format: functional
# Conditions: not given
# Summary of the method: as §2
row,SMILES,MIC
1,CC(C)c1cccc(-n2sc3ccccc3c2=O)c1,> 125 µg/mL

# Test system: Staphylococcus epidermidis
# Experiment: Antibacterial activity against Staphylococcus epidermidis ATCC 12228 measured after overnight incubation by broth double-dilution method
# Format: functional
# Conditions: not given
# Summary of the method: as §2
row,SMILES,MIC
1,CC(C)c1cccc(-n2sc3ccccc3c2=O)c1,> 125 µg/mL

# Test system: Staphylococcus epidermidis
# Experiment: Antibiofilm activity against Staphylococcus epidermidis ATCC 35984 assessed as reduction of biofilm at […] ug/ml measured after 24 hrs by crystal violet staining based method relative to control
# Format: functional, RP62A
# Parameters: scale not given: the % may be the effect or the level left
# Conditions: not given
row,SMILES,Activity
1,CC(C)c1cccc(-n2sc3ccccc3c2=O)c1,50 - 60%

# Test system: not listed separately
# Experiment: Cytotoxicity against mouse RBCs assessed as hemolysis up to […] measured after 1 hr
# Format: toxicity, Erythrocyte
# Conditions: mouse red blood cells, read-out: Activity
row,SMILES,hemolysis at 1 h
1,CC(C)c1cccc(-n2sc3ccccc3c2=O)c1,≤ 20%

# Organism: Mus musculus
# Experiment: Cytotoxicity against mouse RBCs assessed as hemolysis at 0.24 to 31.2 ug/ml measured after 1 hr
# Format: toxicity
# Conditions: erythrocyte
# Summary of the method: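 Murine red blood cells were exposed to compounds at various concentrations, with amikacin as a control. Percent hemolysis was scored against untreated cells (0%) and 1% Triton X (100%).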
row,SMILES,Activity
1,CC(C)c1cccc(-n2sc3ccccc3c2=O)c1,Non-Toxic

# Test system: not listed separately
# Experiment: Cytotoxicity against HEK293 cells assessed as cell death up to 10 ug/ml measured after 24 hrs by resazurin dye-based fluorescence analysis relative to untreated control
# Format: toxicity
# Conditions: human, hek293, 24 h
row,SMILES,Activity
1,CC(C)c1cccc(-n2sc3ccccc3c2=O)c1,> 20%

# Test system: Staphylococcus aureus
# Experiment: Antibacterial activity against methicillin-resistant Staphylococcus aureus S22 using 1 10^6CFU/ml measured after overnight incubation by broth double-dilution method
# Format: functional
# Conditions: not given
row,SMILES,Activity
1,CC(C)c1cccc(-n2sc3ccccc3c2=O)c1,Active
